Reference: PMC9116722 (Cancer chemotherapy and pharmacology, 2022)
“Also recorded” adds a separate entry of the source.

Experiment: Adverse events
Format: in vivo, human
Procedure, shortened: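 Patients with germline BRCA-mutated cancers, or BRCA-wildtype TNBC or platinum-refractory ovarian cancer, took oral drug continuously twice daily in 28-day cycles. There were nine dose levels from 50 to 500 mg BID under 3+3 escalation, run separately per cohort after the first DLT. Toxicities were graded by CTCAE v4.0, with DLTs assessed during cycle 1.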

## C[C@]1(c2nc3c(C(N)=O)cccc3[nH]2)CCCN1 [veliparib]
BRCAmut, DL9 500/500 mg AM/PM
  Any Grade 3 toxicity: 1 (14) number of patients (%)
  Any Grade 4 toxicity: 1 (14) number of patients (%)
  Appendicitis, Grade 3: 0 number of patients (%)
  Aspartate aminotransferase increased, Grade 3: 0 number of patients (%)
  Dehydration, Grade 3: 0 number of patients (%)
  Dyspnea, Grade 4: 1 (14) number of patients (%)
  Fatigue, Grade 3: 0 number of patients (%)
  Headache, Grade 3: 0 number of patients (%)
  Hypophosphatemia, Grade 3: 0 number of patients (%)
  Lymphocyte count decreased, Grade 3: 1 (14) number of patients (%)
  Lymphocyte count decreased, Grade 4: 0 number of patients (%)
  Nausea, Grade 3: 0 number of patients (%)
  Platelet count decreased, Grade 4: 1 (14) number of patients (%)
  Thromboembolic event, Grade 3: 0 number of patients (%)
  Thromboembolic event, Grade 4: 0 number of patients (%)
  Urinary tract infection, Grade 3: 0 number of patients (%)
BRCAmut, all dose levels
  Abdominal pain, Grade 3: 2 (3) number of patients (%)
  Alkaline phosphatase increased, Grade 3: 1 (1) number of patients (%)
  Anemia, Grade 3: 1 (1) number of patients (%)
  Anemia, Grade 4: 1 (1) number of patients (%)
  Any Grade 3/4 toxicity: 17 (24) number of patients (%)
  Any Grade 3 toxicity: 15 (21) number of patients (%)
  Any Grade 4 toxicity: 3 (4) number of patients (%)
  Appendicitis, Grade 3: 1 (1) number of patients (%)
  Aspartate aminotransferase increased, Grade 3: 1 (1) number of patients (%)
  Dehydration, Grade 3: 1 (1) number of patients (%)
  Dyspnea, Grade 4: 1 (1) number of patients (%)
  Fatigue, Grade 3: 1 (1) number of patients (%)
  Headache, Grade 3: 1 (1) number of patients (%)
  Hypophosphatemia, Grade 3: 1 (1) number of patients (%)
  Lymphocyte count decreased, Grade 3: 9 (13) number of patients (%)
  Lymphocyte count decreased, Grade 4: 1 (1) number of patients (%)
  Nausea, Grade 3: 2 (3) number of patients (%)
  Platelet count decreased, Grade 4: 1 (1) number of patients (%)
  Thromboembolic event, Grade 3: 2 (3) number of patients (%)
  Thromboembolic event, Grade 4: 1 (1) number of patients (%)
  Urinary tract infection, Grade 3: 1 (1) number of patients (%)
BRCAwt group
  grade 3/4 decreased lymphocyte count: 18%
  incidence of grade 3/4 toxicity: 29%
BRCAwt, DL1 50/50 mg AM/PM
  Any Grade 3 toxicity: 0 number of patients (%)
  Basilic vein thrombosis, Grade 3: 0 number of patients (%)
  Dyspnea, Grade 3: 0 number of patients (%)
  Fatigue, Grade 3: 0 number of patients (%)
  Hypophosphatemia, Grade 3: 0 number of patients (%)
  Lymphocyte count decreased, Grade 3: 0 number of patients (%)
BRCAwt, DL2 100/50 mg AM/PM
  Any Grade 3 toxicity: 1 (33) number of patients (%)
  Basilic vein thrombosis, Grade 3: 0 number of patients (%)
  Dyspnea, Grade 3: 0 number of patients (%)
  Fatigue, Grade 3: 0 number of patients (%)
  Hypophosphatemia, Grade 3: 0 number of patients (%)
  Lymphocyte count decreased, Grade 3: 1 (33) number of patients (%)
BRCAwt, DL3 100/100 mg AM/PM
  Any Grade 3 toxicity: 0 number of patients (%)
  Basilic vein thrombosis, Grade 3: 0 number of patients (%)
  Dyspnea, Grade 3: 0 number of patients (%)
  Fatigue, Grade 3: 0 number of patients (%)
  Hypophosphatemia, Grade 3: 0 number of patients (%)
  Lymphocyte count decreased, Grade 3: 0 number of patients (%)
BRCAwt, DL6 200/200 mg AM/PM
  Any Grade 3 toxicity: 2 (67) number of patients (%)
  Basilic vein thrombosis, Grade 3: 1 (33) number of patients (%)
  Dyspnea, Grade 3: 0 number of patients (%)
  Fatigue, Grade 3: 0 number of patients (%)
  Hypophosphatemia, Grade 3: 0 number of patients (%)
  Lymphocyte count decreased, Grade 3: 1 (33) number of patients (%)
BRCAwt, DL7 300/300 mg AM/PM
  Any Grade 3 toxicity: 0 number of patients (%)
  Basilic vein thrombosis, Grade 3: 0 number of patients (%)
  Dyspnea, Grade 3: 0 number of patients (%)
  Fatigue, Grade 3: 0 number of patients (%)
  Hypophosphatemia, Grade 3: 0 number of patients (%)
  Lymphocyte count decreased, Grade 3: 0 number of patients (%)
BRCAwt, DL8 400/400 mg AM/PM
  Any Grade 3 toxicity: 3 (43) number of patients (%)
  Basilic vein thrombosis, Grade 3: 0 number of patients (%)
  Dyspnea, Grade 3: 1 (14) number of patients (%)
  Fatigue, Grade 3: 1 (14) number of patients (%)
  Hypophosphatemia, Grade 3: 1 (14) number of patients (%)
  Lymphocyte count decreased, Grade 3: 1 (14) number of patients (%)
BRCAwt, all dose levels
  Any Grade 3 toxicity: 8 (29) number of patients (%)
  Basilic vein thrombosis, Grade 3: 1 (4) number of patients (%)
  Dyspnea, Grade 3: 1 (4) number of patients (%)
  Fatigue, Grade 3: 1 (4) number of patients (%)
  Hypophosphatemia, Grade 3: 1 (4) number of patients (%)
  Lymphocyte count decreased, Grade 3: 5 (18) number of patients (%)
DL7-DL9
  patients who came off study after non-dose limiting nausea: 6 patients
All patients
  all-grade decreased lymphocyte count (lymphopenia): 38%
  all-grade nausea: 65%
  grade 3/4 lymphopenia: 15%
  grade 3 or 4 anemia: 6%
Continuous single-agent
  overall tolerability: safe and tolerable; also recorded: well-tolerated
